Assays:
[1] = test system: PC3 prostate tumor xenografts; assay: In vivo MRI of PC3 tumor-bearing mice; design: species or system mouse; conditions: T1-weighted 3D FLASH, 0.1 mmol/kg i.v., imaged at 10, 20 and 30 min, n = 5
How it was run: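 Male athymic nude mice carried subcutaneous PC3 xenografts (100 µL of 4×10^7 cells/mL in Matrigel) and were imaged at 5–8 mm tumor diameter on a 1.0 T scanner. Agents in saline were given i.v. at 0.1 mmol/kg Gd3+, with a gadoteridol control. Images were taken pre-contrast and every 10 min to 30 min by axial T1 spin echo (TR 500 ms, TE 8.144 ms) and coronal 3D FLASH (TR 17.362 ms, TE 6 ms, 15°). CNR was the tumor/muscle ROI signal […] normalised to noise.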

[2] = Relaxivity measurement of contrast agents; format: physicochemical; conditions: 1.5 T, in water, 37 °C

| Structure (SMILES) | Time of peak CNR in PC3 tumors [1] | r1 relaxivity [2] |
| --- | --- | --- |
| CC(O)CN1CCN(CC(=O)[O-])CCN(CC(=O)[O-])CCN(CC(=O)[O-])CC1.[Gd+3] (stereo not drawn) [Gd(HP-DO3A), gadoteridol] | 10 min | 2.9 mM⁻¹ s⁻¹ |
| O=C([O-])CN1CCN(CC(=O)[O-])CCN(CC(=O)O)CCN(CC(=O)[O-])CC1.[Gd+3] [Gd-DOTA] | – | 2.9 mM⁻¹ s⁻¹ |

— PMC6026531 (Molecular pharmaceutics, 2017)
